Test results: ChEMBL document CHEMBL3758168, “Hybrid triazoles: Design and synthesis as potential dual inhibitor of growth and efflux inhibition in tuberculosis” (Eur J Med Chem, 2016)
≈ marks a conversion by molar mass, not a printed value.

What was measured:
[1] = system: Mycolicibacterium smegmatis; experiment: Anti-tubercular activity against Mycobacterium smegmatis MC2 155 ATCC 700084 after 3 days by microdilution method; type: functional; settings: MC2 155 ATCC 700084, 72 h
Procedure, shortened: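 M. smegmatis mc2155 grown in MB7H9 + 10% OADC at 37 °C with shaking to OD600 0.8. Inoculum set to 0.5 McFarland, diluted 1:100, and mixed 1:1 with two-fold serial dilutions in MB7H9. Plates incubated 3 days at 37 °C with growth and sterility controls. MIC taken as the lowest concentration with no visible growth.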

[2] = Cytotoxicity against human MDM assessed as cell viability after 3 days by Alamar blue dye-based fluorocytometric analysis relative to control; settings: 72 h
[3] = system: Mycobacterium tuberculosis; experiment: Antibacterial activity against Mycobacterium tuberculosis H37Rv ATCC 27294T assessed as isoniazid MIC at 64 ug/ml after 7 days by microdilution checkerboard assay; type: functional; settings: 168 h
Procedure, shortened: (§1)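 Two-dimensional checkerboard in H37Rv at 10^5 CFU/ml in MB7H9/OADC. Partner drug (amikacin, EtBr, isoniazid, ofloxacin or rifampin) two-fold serially diluted across columns 3-11. Test compound two-fold serially diluted down rows 2-6. Plates incubated 7 days at 37 °C, then MTT added overnight. […] Run in triplicate.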

[4] = system: Mycobacterium tuberculosis; experiment: Antibacterial activity against Mycobacterium tuberculosis H37Rv ATCC 27294T assessed as isoniazid MIC at 32 ug/ml after 7 days by microdilution checkerboard assay; type: functional; settings: 168 h; procedure, shortened: as §1
[5] = system: Mycobacterium tuberculosis; experiment: Antibacterial activity against Mycobacterium tuberculosis H37Rv ATCC 27294T assessed as ethidium bromide MIC at 32 ug/ml after 7 days by microdilution checkerboard assay; type: functional; settings: 168 h; procedure, shortened: as §1
[6] = system: Mycobacterium tuberculosis; experiment: Antibacterial activity against Mycobacterium tuberculosis H37Rv ATCC 27294T assessed as ethidium bromide MIC at 64 ug/ml after 7 days by microdilution checkerboard assay; type: functional; settings: 168 h; procedure, shortened: as §1
[7] = system: Mycobacterium tuberculosis; experiment: Antibacterial activity against Mycobacterium tuberculosis H37Rv ATCC 27294T assessed as ethidium bromide MIC at 1 ug/ml after 7 days by microdilution checkerboard assay; type: functional; settings: 168 h; procedure, shortened: as §1
[8] = system: Mycobacterium tuberculosis; experiment: Antibacterial activity against Mycobacterium tuberculosis H37Rv ATCC 27294T assessed as ethidium bromide MIC at 2 ug/ml after 7 days by microdilution checkerboard assay; type: functional; settings: 168 h; procedure, shortened: as §1
[9] = system: Mycobacterium tuberculosis; experiment: Antibacterial activity against Mycobacterium tuberculosis H37Rv ATCC 27294T assessed as ethidium bromide MIC at 4 ug/ml after 7 days by microdilution checkerboard assay; type: functional; settings: 168 h; procedure, shortened: as §1
[10] = system: Mycobacterium tuberculosis; experiment: Antibacterial activity against Mycobacterium tuberculosis H37Rv ATCC 27294T assessed as ethidium bromide MIC at 8 ug/ml after 7 days by microdilution checkerboard assay; type: functional; settings: 168 h; procedure, shortened: as §1
[11] = system: Mycobacterium tuberculosis; experiment: Antibacterial activity against Mycobacterium tuberculosis H37Rv ATCC 27294T assessed as ethidium bromide MIC at 16 ug/ml after 7 days by microdilution checkerboard assay; type: functional; settings: 168 h; procedure, shortened: as §1
[12] = system: Mycobacterium tuberculosis; experiment: Antibacterial activity against Mycobacterium tuberculosis H37Rv ATCC 27294T assessed as ofloxacin MIC at 32 ug/ml after 7 days by microdilution checkerboard assay; type: functional; settings: 168 h; procedure, shortened: as §1
[13] = system: Mycobacterium tuberculosis; experiment: Antibacterial activity against Mycobacterium tuberculosis H37Rv ATCC 27294T assessed as ofloxacin MIC at 64 ug/ml after 7 days by microdilution checkerboard assay; type: functional; settings: 168 h; procedure, shortened: as §1
[14] = system: Mycobacterium tuberculosis; experiment: Antibacterial activity against Mycobacterium tuberculosis H37Rv ATCC 27294T assessed as ofloxacin MIC at 1 ug/ml after 7 days by microdilution checkerboard assay; type: functional; settings: 168 h; procedure, shortened: as §1
[15] = system: Mycobacterium tuberculosis; experiment: Antibacterial activity against Mycobacterium tuberculosis H37Rv ATCC 27294T assessed as ofloxacin MIC at 2 ug/ml after 7 days by microdilution checkerboard assay; type: functional; settings: 168 h; procedure, shortened: as §1
[16] = system: Mycobacterium tuberculosis; experiment: Antibacterial activity against Mycobacterium tuberculosis H37Rv ATCC 27294T assessed as ofloxacin MIC at 4 ug/ml after 7 days by microdilution checkerboard assay; type: functional; settings: 168 h; procedure, shortened: as §1
[17] = system: Mycobacterium tuberculosis; experiment: Antibacterial activity against Mycobacterium tuberculosis H37Rv ATCC 27294T assessed as ofloxacin MIC at 8 ug/ml after 7 days by microdilution checkerboard assay; type: functional; settings: 168 h; procedure, shortened: as §1
[18] = system: Mycobacterium tuberculosis; experiment: Antibacterial activity against Mycobacterium tuberculosis H37Rv ATCC 27294T assessed as ofloxacin MIC at 16 ug/ml after 7 days by microdilution checkerboard assay; type: functional; settings: 168 h; procedure, shortened: as §1
[19] = system: Mycobacterium tuberculosis; experiment: Antibacterial activity against Mycobacterium tuberculosis H37Rv ATCC 27294T assessed as amikacin MIC at 32 ug/ml after 7 days by microdilution checkerboard assay; type: functional; settings: 168 h; procedure, shortened: as §1
[20] = system: Mycobacterium tuberculosis; experiment: Antibacterial activity against Mycobacterium tuberculosis H37Rv ATCC 27294T assessed as amikacin MIC at 64 ug/ml after 7 days by microdilution checkerboard assay; type: functional; settings: 168 h; procedure, shortened: as §1
[21] = system: Mycobacterium tuberculosis; experiment: Antibacterial activity against Mycobacterium tuberculosis H37Rv ATCC 27294T assessed as amikacin MIC at 1 ug/ml after 7 days by microdilution checkerboard assay; type: functional; settings: 168 h; procedure, shortened: as §1
[22] = system: Mycobacterium tuberculosis; experiment: Antibacterial activity against Mycobacterium tuberculosis H37Rv ATCC 27294T assessed as amikacin MIC at 2 ug/ml after 7 days by microdilution checkerboard assay; type: functional; settings: 168 h; procedure, shortened: as §1
[23] = system: Mycobacterium tuberculosis; experiment: Antibacterial activity against Mycobacterium tuberculosis H37Rv ATCC 27294T assessed as amikacin MIC at 4 ug/ml after 7 days by microdilution checkerboard assay; type: functional; settings: 168 h; procedure, shortened: as §1
[24] = system: Mycobacterium tuberculosis; experiment: Anti-tubercular activity against Mycobacterium tuberculosis H37Rv ATCC 27294T after 7 days by mircodilution method; type: functional; settings: 168 h
Procedure, shortened: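 H37Rv grown static in MB7H9 + 10% OADC at 37 °C to OD600 0.8, then diluted to about 10^5 cells/ml. Mixed 1:1 with two-fold serial dilutions in MB7H9/OADC and incubated 7 days at 37 °C. MTT added to final 2.5% and plates incubated overnight. MIC is the lowest concentration with no colour change. Run in triplicate.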

[25] = system: Mycobacterium tuberculosis; experiment: Antibacterial activity against Mycobacterium tuberculosis H37Rv ATCC 27294T assessed as isoniazid MIC at 16 ug/ml after 7 days by microdilution checkerboard assay; type: functional; settings: 168 h; procedure, shortened: as §1
[26] = system: Mycobacterium tuberculosis; experiment: Antibacterial activity against Mycobacterium tuberculosis H37Rv ATCC 27294T assessed as isoniazid MIC at 8 ug/ml after 7 days by microdilution checkerboard assay; type: functional; settings: 168 h; procedure, shortened: as §1
[27] = system: Mycobacterium tuberculosis; experiment: Antibacterial activity against Mycobacterium tuberculosis H37Rv ATCC 27294T assessed as isoniazid MIC at 4 ug/ml after 7 days by microdilution checkerboard; type: functional; settings: 168 h; procedure, shortened: as §1
[28] = system: Mycobacterium tuberculosis; experiment: Antibacterial activity against Mycobacterium tuberculosis H37Rv ATCC 27294T assessed as isoniazid MIC at 2 ug/ml after 7 days by microdilution checkerboard assay; type: functional; settings: 168 h; procedure, shortened: as §1
[29] = system: Mycobacterium tuberculosis; experiment: Antibacterial activity against Mycobacterium tuberculosis H37Rv ATCC 27294T assessed as isoniazid MIC at 1 ug/ml after 7 days by microdilution checkerboard assay; type: functional; settings: 168 h; procedure, shortened: as §1
[30] = system: Mycobacterium tuberculosis; experiment: Antibacterial activity against Mycobacterium tuberculosis H37Rv ATCC 27294T assessed as amikacin MIC at 8 ug/ml after 7 days by microdilution checkerboard assay; type: functional; settings: 168 h; procedure, shortened: as §1
[31] = system: Mycobacterium tuberculosis; experiment: Antibacterial activity against Mycobacterium tuberculosis H37Rv ATCC 27294T assessed as amikacin MIC at 16 ug/ml after 7 days by microdilution checkerboard assay; type: functional; settings: 168 h; procedure, shortened: as §1
[32] = system: Mycobacterium tuberculosis; experiment: Antibacterial activity against Mycobacterium tuberculosis H37Rv ATCC 27294T assessed as rifampin MIC at 32 ug/ml after 7 days by microdilution checkerboard assay; type: functional; settings: 168 h
Procedure, shortened: (§2)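 M. tuberculosis H37Rv grown in MB7H9 + 10% OADC at 37 °C to OD600 0.8; plates inoculated at 10^5 CFU/ml. Rifampicin two-fold serially diluted across columns, test compound two-fold diluted down rows (two-dimensional checkerboard). Sealed, 37 °C for seven days, then MTT added and incubated overnight. MIC read as no colour change. Triplicate.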

[33] = system: Mycobacterium tuberculosis; experiment: Antibacterial activity against Mycobacterium tuberculosis H37Rv ATCC 27294T assessed as rifampin MIC at 64 ug/ml after 7 days by microdilution checkerboard assay; type: functional; settings: 168 h; procedure, shortened: as §2
[34] = system: Mycobacterium tuberculosis; experiment: Antibacterial activity against Mycobacterium tuberculosis H37Rv ATCC 27294T assessed as rifampin MIC at 1 ug/ml after 7 days by microdilution checkerboard assay; type: functional; settings: 168 h; procedure, shortened: as §2
[35] = system: Mycobacterium tuberculosis; experiment: Antibacterial activity against Mycobacterium tuberculosis H37Rv ATCC 27294T assessed as rifampin MIC at 2 ug/ml after 7 days by microdilution checkerboard assay; type: functional; settings: 168 h; procedure, shortened: as §2
[36] = system: Mycobacterium tuberculosis; experiment: Antibacterial activity against Mycobacterium tuberculosis H37Rv ATCC 27294T assessed as rifampin MIC at 4 ug/ml after 7 days by microdilution checkerboard assay; type: functional; settings: 168 h; procedure, shortened: as §2
[37] = system: Mycobacterium tuberculosis; experiment: Antibacterial activity against Mycobacterium tuberculosis H37Rv ATCC 27294T assessed as rifampin MIC at 8 ug/ml after 7 days by microdilution checkerboard assay; type: functional; settings: 168 h; procedure, shortened: as §2
[38] = system: Mycobacterium tuberculosis; experiment: Antibacterial activity against Mycobacterium tuberculosis H37Rv ATCC 27294T assessed as rifampin MIC at 16 ug/ml after 7 days by microdilution checkerboard assay; type: functional; settings: 168 h; procedure, shortened: as §2

Q: Which MIC [1] does the source give for `CCCSc1nnc(COc2ccccc2C2=NOC(c3ccc(Cl)cc3Cl)C2)n1NC(=O)c1ccccc1` (stereo not drawn) here?
A: 2 µg/mL (≈ 3.43 µM)

Q: What about the IC50 [2] of the same compound?
A: 14.8 µg/mL (≈ 25.4 µM)

Q: And the MIC [3]?
A: 0.05 µg/mL

Q: And the MIC [4]?
A: 0.1 µg/mL

Q: What about the MIC [5] of the same compound?
A: 12.5 µg/mL

Q: What about the MIC [6] of the same compound?
A: 6.25 µg/mL

Q: And the MIC [7]?
A: 12.5 µg/mL

Q: And the MIC [8]?
A: 12.5 µg/mL

Q: And the MIC [9]?
A: 12.5 µg/mL

Q: And the MIC [10]?
A: 12.5 µg/mL

Q: And the MIC [11]?
A: 12.5 µg/mL

Q: And the MIC [12]?
A: 1 µg/mL

Q: What about the MIC [13] of the same compound?
A: 1 µg/mL

Q: What about the MIC [14] of the same compound?
A: 2 µg/mL

Q: And the MIC [15]?
A: 2 µg/mL

Q: And the MIC [16]?
A: 2 µg/mL

Q: And the MIC [17]?
A: 2 µg/mL

Q: What about the MIC [18] of the same compound?
A: 2 µg/mL

Q: What about the MIC [19] of the same compound?
A: 1 µg/mL

Q: And the MIC [20]?
A: 1 µg/mL

Q: And the MIC [21]?
A: 2 µg/mL

Q: What about the MIC [22] of the same compound?
A: 2 µg/mL

Q: And the MIC [23]?
A: 2 µg/mL

Q: What about the MIC [24] of the same compound?
A: 32 µg/mL (≈ 54.9 µM)

Q: And the MIC [25]?
A: 0.1 µg/mL

Q: What about the MIC [26] of the same compound?
A: 0.1 µg/mL

Q: What about the MIC [27] of the same compound?
A: 0.1 µg/mL

Q: And the MIC [28]?
A: 0.1 µg/mL

Q: What about the MIC [29] of the same compound?
A: 0.1 µg/mL

Q: And the MIC [30]?
A: 2 µg/mL

Q: What about the MIC [31] of the same compound?
A: 2 µg/mL

Q: What about the MIC [32] of the same compound?
A: 0.125 µg/mL

Q: And the MIC [33]?
A: 0.0312 µg/mL

Q: What about the MIC [34] of the same compound?
A: 0.5 µg/mL

Q: What about the MIC [35] of the same compound?
A: 0.25 µg/mL

Q: And the MIC [36]?
A: 0.25 µg/mL

Q: What about the MIC [37] of the same compound?
A: 0.25 µg/mL

Q: What about the MIC [38] of the same compound?
A: 0.25 µg/mL
